Active and inactive are the calls of the source. The calls are words filed in the database; no cut-off is given here.
How the values were obtained:
[1] = test system: A549; assay: Cytotoxicity against human A549 cells assessed as reduction in cell viability after 72 hrs by MTT assay; assay type: functional, cell-based
Outline: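 MTT viability screen in A549 cells with 72 h compound exposure; value reported as IC50.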

[2] = test system: A549; assay: Induction of apoptosis in human A549 cells assessed as viable cells at 100 uM after 24 hrs by Annexin V/7-AAD staining based flow cytometry (reference value: 89.95%); assay type: functional; settings: A549, 24 h, read-out: Activity
[3] = test system: A549; assay: Induction of autophagy in human A549 cells at 10 to 100 uM after 24 hrs by MDC-staining based fluorescence imaging analysis in presence of autophagy inhibitor bafilomycin A1; assay type: functional, cell-based
Outline: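 A549 cells co-treated 24 h with 10, 50 or 100 μM plus or minus 10 nM bafilomycin A1. Autophagy was quantified by MDC staining fluorescence. Values are means of three independent experiments with SD.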

[4] = test system: A549; assay: Induction of apoptosis in human A549 cells assessed as early apoptotic cells at 100 uM after 24 hrs by Annexin V/7-AAD staining based flow cytometry (reference value: 8.55%); assay type: functional
[5] = test system: A549; assay: Induction of autophagy in human A549 cells after 6 to 24 hrs by MDC-staining based fluorescence imaging analysis; assay type: functional, cell-based
Outline: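 Autophagic vacuoles stained with monodansylcadaverine (MDC). Imaging was done after 24 h at 10, 50 or 100 μM. Relative fluorescence (Ex/Em 335/512 nm) was measured after 6 h at 6.2–100 μM.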

[6] = test system: A549; assay: Induction of apoptosis in human A549 cells assessed as late apoptotic cells at 10 uM after 24 hrs by Annexin V/7-AAD staining based flow cytometry (reference value: 1.5%); assay type: functional
[7] = test system: A549; assay: Induction of autophagy in human A549 cells assessed as increase in LC3-2 level at 10 to 100 uM after 24 hrs by Western blot analysis; assay type: functional, cell-based
Outline: (§1)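 A549 cells exposed 24 h to 10, 50 or 100 μM, then harvested and analysed by Western blot for cleaved PARP and for LC3-II conversion.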

[8] = test system: A549; assay: Induction of apoptosis in human A549 cells assessed as viable cells at 50 uM after 24 hrs by Annexin V/7-AAD staining based flow cytometry (reference value: 89.95%); assay type: functional; settings: A549, 24 h, read-out: Activity
[9] = test system: A549; assay: Induction of apoptosis in human A549 cells assessed as dead cells at 100 uM after 24 hrs by Annexin V/7-AAD staining based flow cytometry relative to control; assay type: functional
Outline: (§2)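 A549 cells exposed for 24 h at 10, 50 or 100 μM, then stained with Annexin-V and 7AAD (Annexin-V and Dead Cell assay kit). Dead and apoptotic populations were counted by flow cytometry on a Muse Cell Analyzer and compared with untreated control. Values are averages of three independent experiments with SD.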

[10] = test system: A549; assay: Induction of apoptosis in human A549 cells assessed as early apoptotic cells at 10 uM after 24 hrs by Annexin V/7-AAD staining based flow cytometry (reference value: 8.55%); assay type: functional
[11] = test system: A549; assay: Induction of morphological changes in human A549 cells assessed as appearance of rounded cell at 10 to 100 uM after 24 hrs; assay type: functional, cell-based
Outline: (§3)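 A549 cells treated 24 h at 10, 50 or 100 μM, then photographed to assess rounding and vacuole appearance.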

[12] = test system: A549; assay: Induction of cell morphological changes in human A549 cells at 10 to 100 uM after 3 hrs; assay type: functional, cell-based
[13] = test system: A549; assay: Induction of apoptosis in human A549 cells assessed as early apoptotic cells at 50 uM after 24 hrs by Annexin V/7-AAD staining based flow cytometry (reference value: 8.55%); assay type: functional
[14] = test system: A549; assay: Induction of apoptosis in human A549 cells assessed as increase in apoptotic cells at 10 to 100 uM after 24 hrs by Annexin V/7-AAD staining based flow cytometry in presence of autophagy inhibitor bafilomycin A1; assay type: functional, cell-based
Outline: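 A549 cells treated 24 h at 10, 50 or 100 μM with or without 10 nM bafilomycin A1. Apoptosis was read by Annexin-V/7AAD on a Muse Cell Analyzer. Values are means of three independent experiments with SD, and significance was tested against control and between ± Baf.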

[15] = test system: A549; assay: Induction of morphological changes in human A549 cells assessed as increase in vacuole appearance at 10 to 100 uM after 24 hrs; assay type: functional, cell-based; outline: as §3
[16] = test system: A549; assay: Induction of apoptosis in human A549 cells assessed as increase in PARP cleavage after 24 hrs by Western blot analysis; assay type: functional, cell-based; outline: as §1
[17] = test system: A549; assay: Induction of apoptosis in human A549 cells assessed as dead cells at 50 uM after 24 hrs by Annexin V/7-AAD staining based flow cytometry relative to control; assay type: functional; outline: as §2
[18] = test system: A549; assay: Induction of apoptosis in human A549 cells assessed as viable cells at 10 uM after 24 hrs by Annexin V/7-AAD staining based flow cytometry (reference value: 89.95%); assay type: functional; settings: A549, 24 h, read-out: Activity
[19] = test system: A549; assay: Induction of apoptosis in human A549 cells assessed as dead cells at 10 uM after 24 hrs by Annexin V/7-AAD staining based flow cytometry relative to control; assay type: functional; outline: as §2
[20] = test system: A549; assay: Induction of apoptosis in human A549 cells assessed as late apoptotic cells at 100 uM after 24 hrs by Annexin V/7-AAD staining based flow cytometry (reference value: 1.5%); assay type: functional
[21] = test system: A549; assay: Induction of apoptosis in human A549 cells assessed as late apoptotic cells at 50 uM after 24 hrs by Annexin V/7-AAD staining based flow cytometry (reference value: 1.5%); assay type: functional
[22] = Homo sapiens, A549, 72 h, read-out: IC50

O=[N+]([O-])c1ccc(-c2c(-c3ccccc3)[nH]c3ccccc23)cc1
IC50 [1, 22]: 38.4 µM

Nc1ccc(-c2[nH]c3ccccc3c2-c2ccccc2)cc1
IC50 [1, 22]: 54.7 µM

COC(=O)c1ccc(-c2[nH]c3ccccc3c2-c2ccccc2)cc1
IC50 ([1]; a549): ND(Insoluble)

O=[N+]([O-])c1ccc(-c2[nH]c3ccccc3c2-c2ccccc2)cc1
IC50 [1, 22]: 24.8 µM

COc1ccc(-c2[nH]c3ccccc3c2-c2ccccc2)cc1
IC50 [1, 22]: 288 µM

COC(=O)c1ccc(-c2c(-c3ccccc3)[nH]c3ccccc23)cc1
viability at 100 µM [2]: 50.5%
Activity [3]: inactive
Activity [4]: 9.7%
Activity [5]: Dose-dependent effect
Activity [6]: 2.8%
Activity [7]: Active
viability at 50 µM [8]: 74.5%
Activity [9]: 0.15%
Activity [10]: 14%
Activity [11]: Active
Activity [12]: Active
Activity [13]: 17.45%
Activity [14]: inactive
Activity [15]: Active
Activity [16]: Dose-dependent effect
Activity [17]: 0.25%
viability at 10 µM [18]: 82.8%
Activity [19]: 0.4%
IC50 [1, 22]: 5.17 µM
Activity [20]: 39.7%
Activity [21]: 7.75%

N#Cc1ccc(-c2[nH]c3ccccc3c2-c2ccccc2)cc1
IC50 [1, 22]: 15 µM

COc1ccc(-c2c(-c3ccccc3)[nH]c3ccccc23)cc1
IC50 [1, 22]: 30 µM

c1ccc(-c2[nH]c3ccccc3c2-c2ccccc2)cc1
IC50 [1, 22]: 58.7 µM

CC(=O)Nc1ccc(-c2c(-c3ccccc3)[nH]c3ccccc23)cc1
IC50 ([1]; a549): ND(Insoluble)

CC(=O)Nc1ccc(-c2[nH]c3ccccc3c2-c2ccccc2)cc1
IC50 ([1]; a549): ND(Insoluble)

N#Cc1ccc(-c2c(-c3ccccc3)[nH]c3ccccc23)cc1
IC50 [1, 22]: 18.3 µM

Nc1ccc(-c2c(-c3ccccc3)[nH]c3ccccc23)cc1
IC50 [1, 22]: 83.4 µM

Source: ChEMBL document CHEMBL3792293, “A synthetic 2,3-diarylindole induces cell death via apoptosis and autophagy in A549 lung cancer cells” (Bioorg Med Chem Lett, 2016)
